Residues, ends and D or L forms follow the SMILES beside them.
How the values were obtained:
[1] = target: T1, HCMV A143T/A144T protease mutant (Human cytomegalovirus, UniProt P16753, A143T/A144T); experiment: Esterase activity toward p-nitrophenol; type: biochemical; conditions: for hydrolysis by HCMV protease (in words): up to 10 min at 30 °C
T1 sequence (P16753 1-256 A143T/A144T limits assumed): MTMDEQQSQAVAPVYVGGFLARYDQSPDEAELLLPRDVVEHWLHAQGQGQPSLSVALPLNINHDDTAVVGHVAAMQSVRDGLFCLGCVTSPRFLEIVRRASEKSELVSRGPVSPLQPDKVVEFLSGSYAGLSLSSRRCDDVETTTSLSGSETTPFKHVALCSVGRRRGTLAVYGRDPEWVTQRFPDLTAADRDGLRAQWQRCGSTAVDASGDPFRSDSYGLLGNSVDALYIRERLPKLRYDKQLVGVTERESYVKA
In short: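 Catalytic-domain His-tagged A143T/A144T mutant, expressed in E. coli BL21(DE3) and Ni-NTA purified, 10 μg/mL, preincubated 3 min in 100 mM phosphate pH 7.4 with 0.5 M Na2SO4 and 10% glycerol. Boc-Xaa-ONp (50 μM) then added at 30 °C for up to 10 min. p-Nitrophenol release read at 405 nm every 30 s. Boc-Ala-ONp kinetics run in 50 mM Tris pH 7.4.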

[2] = Solubility of the model ester; type: physicochemical
HCMV protease = conditions: substrate hydrolysis, literature data; cited from earlier work
[3] = substrate hydrolysis, 10 μg/mL protease, 50 mM Tris buffer (pH 7.4)

## C[C@H](NC(=O)OC(C)(C)C)C(=O)Oc1ccc([N+](=O)[O-])cc1 [Boc-L-Ala-ONp]
[1]; 50 μM ester, 10 μg/mL protease
  specific activity relative to Boc-L-Gly-ONp and Boc-L-Phe-ONp (higher): ~5 fold
[1]; 50 μM ester, 10 μg/mL protease, 30 °C
  specific activity: 190 nmol/min/mg protein
[1]; comparison of Km values
  affinity relative to N-Ac-Tbg-Tbg-Asn(NMe2)-Ala-AMC (less): about 10 fold
[1]; comparison of kcat values
  turnover rate (kcat) relative to the peptide compound (faster): 10 fold
[1]; [3]
  Km: 163 µM
  kcat: 0.397 s^–1
[2]
  solubility (in words): low solubility

## CC(C)(C)OC(=O)N[C@@H](CCC(N)=O)C(=O)Oc1ccc([N+](=O)[O-])cc1 [Boc-L-Gln-ONp]
[1]; 50 μM ester, 10 μg/mL protease
  hydrolysis by HCMV protease (in words): not hydrolyzed

## CC(C)(C)OC(=O)NCC(=O)NCC(=O)Oc1ccc([N+](=O)[O-])cc1 [Boc-L-Gly-L-Gly-ONp] (HELM PEPTIDE1{[CC(C)(C)OC(=O)[*:2]].G.G.[O=[N+]([O-])c1ccc(O[*:1])cc1]}$$$$V2.0)
[1]; 50 μM ester, 10 μg/mL protease
  hydrolysis by HCMV protease (in words): slower than that of Boc-L-Gly-ONp

## CCC(C)C(NC(=O)OC(C)(C)C)C(=O)Oc1ccc([N+](=O)[O-])cc1 [Boc-L-Ile-ONp]
[1]; 50 μM ester, 10 μg/mL protease
  hydrolysis by HCMV protease (in words): not hydrolyzed

## CC(C)CC(NC(=O)OC(C)(C)C)C(=O)Oc1ccc([N+](=O)[O-])cc1 [Boc-L-Leu-ONp]
[1]; 50 μM ester, 10 μg/mL protease
  hydrolysis by HCMV protease (in words): not hydrolyzed

## CC(C)[C@H](NC(=O)OC(C)(C)C)C(=O)Oc1ccc([N+](=O)[O-])cc1 [Boc-L-Val-ONp]
[1]; 50 μM ester, 10 μg/mL protease
  hydrolysis by HCMV protease (in words): not hydrolyzed

## N-Ac-Tbg-Tbg-Asn(NMe2)-Ala-AMC
HCMV protease
  Km: 13.2 µM
  kcat: 0.035 ^b s^–1

— PMC3616455 (Molecular Pharmaceutics, 2013)
